Calls of active or inactive are those of the source. The calls are words filed in the database; no cut-off is given here.
Tests used:
[1] = tested on: A-375; assay: Induction of apoptosis in human A375 cells assessed as live cells at 16 uM after 72 hrs by Annexin/propidium iodide staining based flow cytometry (reference value: 86.07%); format: functional
[2] = tested on: HCT-116; assay: Antiproliferative activity against human HCT116 cells after 72 hrs by CCK8 assay; format: functional, cell-based; conditions: for IC50: HCT-116, 72 h
Procedure, shortened: (§1)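 CCK-8 viability read-out on four human cancer lines (HepG2, A549, HCT116, A375) over a range of concentrations. IC50 is the concentration that reduces viability to 50%. Values are means of three experiments.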

[3] = species: Homo sapiens; assay: Induction of DNA damage in human A375 cells assessed as increase in gammaH2AX level at 16 uM after 48 hrs by high throughput assay relative to control; format: cell-based
Procedure, shortened: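 A375 cells were exposed for 48 h at 8 and 16 µM. Histone H2AX phosphorylation (γH2AX, a double-strand-break marker) was detected with the EpiQuik In Situ DNA Damage Assay kit following the maker's protocol. Results are expressed as percent of the untreated control, as mean ± SD (n=3), with a t-test for significance.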

[4] = tested on: A-375; assay: Induction of apoptosis in human A375 cells assessed as necrotic cells at 16 uM after 72 hrs by Annexin/propidium iodide staining based flow cytometry (reference value: 1.36%); format: functional
[5] = tested on: A-375; assay: Induction of apoptosis in human A375 cells assessed as live cells at 2 uM after 72 hrs by Annexin/propidium iodide staining based flow cytometry (reference value: 86.07%); format: functional
[6] = tested on: A-375; assay: Cell cycle arrest in human A375 cells assessed as accumulation at G0/G1 phase at 8 uM after 72 hrs by propidium iodide staining based flow cytometry (reference value: 83.6%); format: functional
[7] = tested on: A-375; assay: Induction of apoptosis in human A375 cells assessed as early apoptotic cells at 8 uM after 72 hrs by Annexin/propidium iodide staining based flow cytometry (reference value: 1.62%); format: functional
[8] = tested on: A-375; assay: Anticlonogenic activity against human A375 cells at 2 to 16 uM after 7 days by crystal violet staining based assay; format: functional, cell-based
[9] = tested on: A-375; assay: Induction of apoptosis in human A375 cells assessed as necrotic cells at 2 uM after 72 hrs by Annexin/propidium iodide staining based flow cytometry (reference value: 1.36%); format: functional
[10] = tested on: A-375; assay: Cell cycle arrest in human A375 cells assessed as accumulation at S phase at 8 uM after 72 hrs by propidium iodide staining based flow cytometry (reference value: 3.8%); format: functional
[11] = tested on: HepG2; assay: Antiproliferative activity against human HepG2 cells after 72 hrs by CCK8 assay; format: functional, cell-based; conditions: for IC50: HepG2, 72 h; procedure, shortened: as §1
[12] = tested on: A-375; assay: Induction of apoptosis in human A375 cells assessed as early apoptotic cells at 2 uM after 72 hrs by Annexin/propidium iodide staining based flow cytometry (reference value: 1.62%); format: functional
[13] = tested on: A-375; assay: Induction of apoptosis in human A375 cells assessed as late apoptotic cells at 2 uM after 72 hrs by Annexin/propidium iodide staining based flow cytometry (reference value: 6.95%); format: functional
[14] = tested on: A-375; assay: Induction of apoptosis in human A375 cells assessed as late apoptotic cells at 8 uM after 72 hrs by Annexin/propidium iodide staining based flow cytometry (reference value: 6.95%); format: functional
[15] = tested on: A-375; assay: Antiproliferative activity against human A375 cells after 72 hrs by CCK8 assay; format: functional, cell-based; conditions: for IC50: A-375, 72 h; procedure, shortened: as §1
[16] = tested on: A-375; assay: Cell cycle arrest in human A375 cells assessed as accumulation at G2/M phase at 8 uM after 72 hrs by propidium iodide staining based flow cytometry (reference value: 12.6%); format: functional
[17] = tested on: A-375; assay: Induction of apoptosis in human A375 cells assessed as late apoptotic cells at 16 uM after 72 hrs by Annexin/propidium iodide staining based flow cytometry (reference value: 6.95%); format: functional
[18] = tested on: A549; assay: Antiproliferative activity against human A549 cells after 72 hrs by CCK8 assay; format: functional, cell-based; conditions: for IC50: A549, 72 h; procedure, shortened: as §1
[19] = tested on: A-375; assay: Induction of apoptosis in human A375 cells assessed as live cells at 8 uM after 72 hrs by Annexin/propidium iodide staining based flow cytometry (reference value: 86.07%); format: functional
[20] = tested on: A-375; assay: Induction of apoptosis in human A375 cells assessed as necrotic cells at 8 uM after 72 hrs by Annexin/propidium iodide staining based flow cytometry (reference value: 1.36%); format: functional
[21] = tested on: A-375; assay: Induction of apoptosis in human A375 cells assessed as early apoptotic cells at 16 uM after 72 hrs by Annexin/propidium iodide staining based flow cytometry (reference value: 1.62%); format: functional
[22] = target: Histone deacetylase (Homo sapiens) (UniProt Q13547+O15379+Q9UBN7+Q92769+Q9UQL6+Q8WUI4+Q9BY41+Q96DB2+P56524+Q9UKV0+Q969S8); assay: Inhibition of HDAC in human HeLa nuclear extract up to 10000 uM preincubated with cells followed by flour de lys-green substrate addition measured after 1 hr by fluorescence assay
[23] = target: Histone deacetylase 1 (Homo sapiens, UniProt Q13547); assay: Inhibition of recombinant human HDAC1 (482 residues) expressed in baculovirus infected insect cells preincubated with enzyme followed by flour de lys-green substrate addition measured after 1 hr by fluorescence assay
Histone deacetylase 1, sequence (Q13547 whole entry): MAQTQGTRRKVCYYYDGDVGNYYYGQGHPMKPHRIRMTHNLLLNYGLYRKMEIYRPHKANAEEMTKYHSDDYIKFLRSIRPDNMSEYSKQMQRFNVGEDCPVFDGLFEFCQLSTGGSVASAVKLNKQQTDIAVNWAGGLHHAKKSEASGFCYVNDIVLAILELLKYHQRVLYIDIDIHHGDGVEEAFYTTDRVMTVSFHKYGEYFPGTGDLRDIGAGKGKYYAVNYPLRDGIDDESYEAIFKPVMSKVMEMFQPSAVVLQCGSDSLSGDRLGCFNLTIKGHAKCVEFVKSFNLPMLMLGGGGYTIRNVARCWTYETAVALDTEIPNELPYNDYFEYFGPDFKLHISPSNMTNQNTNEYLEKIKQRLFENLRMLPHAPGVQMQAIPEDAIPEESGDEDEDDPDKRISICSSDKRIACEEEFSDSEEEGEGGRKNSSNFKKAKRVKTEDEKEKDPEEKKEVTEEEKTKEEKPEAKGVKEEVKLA

[24] = tested on: A-375; assay: Anticlonogenic activity against human A375 cells after 7 days by crystal violet staining based assay; format: functional, cell-based
[25] = target: Histone deacetylase 2 (Homo sapiens, UniProt Q92769); assay: Inhibition of recombinant human HDAC2 preincubated with enzyme followed by flour de lys-green substrate addition measured after 1 hr by fluorescence assay
Histone deacetylase 2, sequence (Q92769 whole entry): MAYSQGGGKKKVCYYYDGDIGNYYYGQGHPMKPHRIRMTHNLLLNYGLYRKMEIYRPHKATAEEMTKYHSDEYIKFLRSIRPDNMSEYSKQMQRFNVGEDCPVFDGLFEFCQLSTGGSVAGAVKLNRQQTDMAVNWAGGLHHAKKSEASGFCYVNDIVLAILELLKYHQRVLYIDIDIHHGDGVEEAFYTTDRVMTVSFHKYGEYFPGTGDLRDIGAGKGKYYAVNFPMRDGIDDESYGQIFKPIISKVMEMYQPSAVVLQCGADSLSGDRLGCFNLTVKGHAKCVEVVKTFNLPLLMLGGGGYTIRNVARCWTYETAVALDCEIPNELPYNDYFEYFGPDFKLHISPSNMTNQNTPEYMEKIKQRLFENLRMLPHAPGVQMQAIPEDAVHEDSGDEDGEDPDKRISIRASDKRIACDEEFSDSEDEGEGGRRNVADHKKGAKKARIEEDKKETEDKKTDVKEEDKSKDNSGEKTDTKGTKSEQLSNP

[26] = tested on: A-375; assay: Induction of apoptosis in human A375 cells after 72 hrs by Annexin/propidium iodide staining based flow cytometry; format: functional, cell-based
[27] = target: T1, Protein deacetylase HDAC6 (Homo sapiens, UniProt Q9UBN7); assay: Inhibition of recombinant human His-tagged HDAC6 expressed in baculovirus infected insect cells preincubated with enzyme followed by flour de lys-green substrate addition measured after 1 hr by fluorescence assay
T1 sequence (Q9UBN7 whole entry): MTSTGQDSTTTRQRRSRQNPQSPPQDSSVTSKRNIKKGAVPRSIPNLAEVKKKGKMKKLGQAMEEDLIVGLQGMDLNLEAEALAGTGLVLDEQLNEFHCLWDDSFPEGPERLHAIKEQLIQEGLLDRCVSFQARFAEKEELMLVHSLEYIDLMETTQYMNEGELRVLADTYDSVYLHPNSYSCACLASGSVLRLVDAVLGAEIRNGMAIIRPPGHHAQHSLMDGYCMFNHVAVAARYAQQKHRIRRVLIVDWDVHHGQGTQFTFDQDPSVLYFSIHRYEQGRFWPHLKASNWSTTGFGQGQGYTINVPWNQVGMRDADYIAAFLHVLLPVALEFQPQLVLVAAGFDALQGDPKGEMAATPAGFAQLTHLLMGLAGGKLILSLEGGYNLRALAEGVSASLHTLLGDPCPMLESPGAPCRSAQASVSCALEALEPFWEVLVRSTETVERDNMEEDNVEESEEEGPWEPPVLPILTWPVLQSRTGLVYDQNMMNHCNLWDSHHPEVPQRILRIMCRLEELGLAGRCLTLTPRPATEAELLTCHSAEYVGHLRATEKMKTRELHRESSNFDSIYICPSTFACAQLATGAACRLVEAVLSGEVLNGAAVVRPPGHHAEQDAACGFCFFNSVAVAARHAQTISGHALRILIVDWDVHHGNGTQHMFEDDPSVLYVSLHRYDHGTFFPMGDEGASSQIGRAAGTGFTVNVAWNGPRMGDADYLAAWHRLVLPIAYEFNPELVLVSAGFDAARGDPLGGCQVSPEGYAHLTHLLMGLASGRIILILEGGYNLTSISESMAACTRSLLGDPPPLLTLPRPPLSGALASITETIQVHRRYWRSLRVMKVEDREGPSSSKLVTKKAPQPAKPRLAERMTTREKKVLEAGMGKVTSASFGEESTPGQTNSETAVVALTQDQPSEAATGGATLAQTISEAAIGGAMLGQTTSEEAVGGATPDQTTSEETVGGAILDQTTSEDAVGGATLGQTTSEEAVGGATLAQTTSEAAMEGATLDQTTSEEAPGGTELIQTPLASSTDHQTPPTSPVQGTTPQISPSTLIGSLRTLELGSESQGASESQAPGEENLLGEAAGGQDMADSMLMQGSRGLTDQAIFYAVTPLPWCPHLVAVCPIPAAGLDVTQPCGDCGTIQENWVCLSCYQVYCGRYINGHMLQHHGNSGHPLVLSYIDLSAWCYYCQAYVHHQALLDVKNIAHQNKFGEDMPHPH

| Compound | Activity [1] [%] | IC50 [2] [µM] | Activity [3] [%] | Activity [4] [%] | Activity [5] [%] | Activity [6] [%] | Activity [7] [%] | Activity [9] [%] | Activity [10] [%] | IC50 [11] [µM] | Activity [12] [%] | Activity [13] [%] | Activity [14] [%] | IC50 [15] [µM] | Activity [16] [%] | Activity [17] [%] | IC50 [18] [µM] | Activity [19] [%] | Activity [20] [%] | Activity [21] [%] | other results |
| --- | --- | --- | --- | --- | --- | --- | --- | --- | --- | --- | --- | --- | --- | --- | --- | --- | --- | --- | --- | --- | --- |
| O=C(O)CCCc1ccc(N(CCCl)CCCl)cc1 [CHLORAMBUCIL] | 71.14 | 57.6 | 129 | 6.44 | 90.07 | 47 | 2.11 | 1.36 | 5.4 | 112 | 1.62 | 6.95 | 8.41 | 69.2 | 47.6 | 18.21 | 22.2 | 87.14 | 2.34 | 4.21 | Activity [8]: Active |
| O=C(CCCCCCC(=O)Nc1ccc(N(CCCl)CCCl)cc1)NO | 30.42 | 3.2 | 224 | 2.75 | 84.36 | 27.7 | 16.02 | 2.07 | 5.8 | 6.1 | 3.31 | 10.26 | 29.95 | 6.2 | 66.5 | 53.54 | 4.4 | 50.76 | 3.27 | 13.29 | Activity [2]: Dose-dependent effect; inhibition [22]: Active; IC50 [23]: 0.27 µM; Activity [11]: Dose-dependent effect; Activity [15]: Dose-dependent effect; Activity [24]: Dose-dependent effect; Activity [18]: Dose-dependent effect; IC50 [25]: 0.24 µM; Activity [26]: Dose-dependent effect; IC50 [27]: 0.62 µM |

From ChEMBL document CHEMBL4177566, “Rational design, synthesis and preliminary antitumor activity evaluation of a chlorambucil derivative with potent DNA/HDAC dual-targeting inhibitory activity” (Bioorg Med Chem Lett, 2017)
